Measured values pooled from the literature.
Lines come from different studies, so protocols differ.
Target: Casein kinase I isoform gamma-3 (CSNK1G3, Homo sapiens, UniProt Q9Y6M4)

CCCCC(=O)Nc1ccc(-c2ccc3ncn(CCC)c(=O)c3c2)cn1  remaining binding (binding, competition with immobilised ligand; 0.5 µM): 85%
C1=C/COCc2cc(ccc2OCCN2CCCC2)Nc2nccc(n2)-c2cccc(c2)COC/1  remaining signal (cell-free assay; 0.1 µM): 100%
CO[C@@H]1[C@H](N(C)C(=O)c2ccccc2)C[C@H]2O[C@]1(C)n1c3ccccc3c3c4c(c5c6ccccc6n2c5c31)C(=O)NC4  inhibition (enzyme activity, inhibitor; 1 µM): 0%
N#Cc1ccc2nc(Nc3ccc(N4CCOCC4)c(Cl)c3)[nH]c2c1  ΔTm (thermal stability, DSF; 30 µM): 3.3 °C
COc1ccc2[nH]c3c4[nH]c5ccc(OC)cc5c4c4c(c3c2c1)C(=O)NC4=O  remaining binding (binding; 1 µM): 100%
Cc1cc(O)c(-c2ccc([C@@H](C)CN(C)C)cc2)c2c1[nH]c(=O)c1sccc12  inhibition (enzyme activity, inhibitor; 0.1 µM): -4.11%
Cc1ccc(NC(=O)c2ccnc(C(F)(F)F)c2)cc1-c1cc(OCCO)nc(N2CCOCC2)c1  remaining binding (binding; 1 µM): 100%
C=CC(=O)N1CCC([C@@H]2CCNc3c(C(N)=O)c(-c4ccc(Oc5ccccc5)cc4)nn32)CC1  inhibition (enzyme activity, inhibitor; 1 µM): 0%
